Measured values published in ChEMBL document CHEMBL4673255, “Acylated 1H-1,2,4-Triazol-5-amines Targeting Human Coagulation Factor XIIa and Thrombin: Conventional and Microscale Synthesis, Anticoagulant Properties, and Mechanism of Action” (J Med Chem, 2020).
Activity calls are given as the source filed them. No cut-off for these calls is given here.

What was measured:
[1] = target: T1, Coagulation factor XII (Homo sapiens) (UniProt P00748); experiment: Binding affinity to human plasma coagulation factor XIIA assessed as compound-adduct formation at molar ratio of 1:20 preincubated for 4 mins followed by desalination and measured after 5 mins by SEC/ESI-TOF mass spectra analysis; assay type: cell-free
T1 sequence (whole entry): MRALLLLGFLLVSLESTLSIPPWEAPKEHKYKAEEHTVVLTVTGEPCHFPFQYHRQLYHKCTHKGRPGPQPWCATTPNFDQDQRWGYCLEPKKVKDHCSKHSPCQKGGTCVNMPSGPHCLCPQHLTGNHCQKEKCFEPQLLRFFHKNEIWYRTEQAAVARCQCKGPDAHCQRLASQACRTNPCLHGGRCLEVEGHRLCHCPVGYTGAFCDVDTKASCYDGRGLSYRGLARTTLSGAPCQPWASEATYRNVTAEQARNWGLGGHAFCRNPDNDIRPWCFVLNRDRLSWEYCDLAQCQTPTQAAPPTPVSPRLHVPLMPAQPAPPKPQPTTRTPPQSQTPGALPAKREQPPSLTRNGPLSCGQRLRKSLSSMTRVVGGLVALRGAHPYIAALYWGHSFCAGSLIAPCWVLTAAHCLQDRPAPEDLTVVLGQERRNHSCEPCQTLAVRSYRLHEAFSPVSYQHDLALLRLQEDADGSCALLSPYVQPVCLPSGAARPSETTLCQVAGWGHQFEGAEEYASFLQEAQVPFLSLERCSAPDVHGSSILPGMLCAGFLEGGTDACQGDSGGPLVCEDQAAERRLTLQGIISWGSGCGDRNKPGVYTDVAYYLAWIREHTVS
How it was run: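 β-FXIIa incubated with inhibitor at a 1:20 molar ratio, then size-exclusion chromatography coupled to ESI-MS to measure the mass of enzyme–inhibitor complexes. Further runs checked complex stability to probe reversibility.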

Plasma [2] = experiment: Antiplatelet activity in […] assessed as inhibition of MDA-MB-231-induced platelet aggregation at 10 uM by light transmission aggregometry; assay type: functional; conditions: Homo sapiens
Plasma [3] = experiment: Antiplatelet activity in […] assessed as inhibition of MDA-MB-231-induced platelet aggregation at 100 nM by light transmission aggregometry; assay type: functional; conditions: Homo sapiens
CCF-STTG1 = experiment: Cytotoxicity against human CCF-STTG1 cells assessed as reduction in cell viability at 100 uM incubated for 48 hrs by alamar blue assay relative to control; assay type: cell-based; conditions: ccf-sttg1, 48 h
[4] = target: T1, Coagulation factor XII (Homo sapiens); experiment: Time dependent inhibition of human coagulation factor XIIA using Boc-Gln-Gly-Arg-AMC as fluorogenic substrate at 0.5 to 132 uM by fluorescence assay; conditions: dose 0.0005-132 µM, in the assay text read “0.5 nM to 132 uM” for “0.5 to 132 uM”
How it was run: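 Buffer: Tris-Cl pH 7.4 with NaCl, MgCl2, CaCl2, 0.1% BSA and 0.01% Triton X-100. Fluorescence (ex 355/em 460 nm) read kinetically every 87 s for up to 180 min. IC50 calculated at each time point and plotted against time.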

Row | SMILES | Activity [1] | inhibition (Plasma [2]) | inhibition (Plasma [3]) | Activity (CCF-STTG1) | TDI [4]
1 | Nc1nc(-c2ccccn2)nn1C(=O)c1ccc2ccccc2c1 | inactive | Active | inactive | 36% | 
2 | Nc1nc(-c2ccccn2)nn1C(=O)c1cccc2ccccc12 |  |  |  |  | Active
